# Compound activity (PubChem BioAssay)
# SF1 activator – SF-1 (human) activation. Q13285. CHO-K1 Gal4-SF-1 LBD luciferase reporter; % increase over DMSO SF-1-specific signal. activation, % at 10 µM. 65,000 tested, 1.9% active. AID 522;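 active = activation above the mean activation of all tested compounds plus 3 SD, cut at about 50% in these data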
#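 Test system: CHO-K1 cells with Gal4–hSF-1 LBD chimera plus Gal4-driven luciferase; Input: 4,000 cells/well; Compound: 10 µM only; Times: 20 h compound treatment, 37 °C; Measured by: steady-glow luciferase luminescence, read after 15 min reagent incubation; Measure: percent activation versus DMSO; Control set: DMSO and mock-transfected background; Replicates: one test per compound.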
# WNV protease inh – WNV NS2B-NS3 proteinase inhibition | P06935 | WNV NS2B-NS3 protease, fluorogenic substrate Ex360/Em465; hits give low values | z-score (concentration not given with the values) | 65,000 tested, 0.18% active; in the data active = z-score below about -3
# JNK3 blocker – inhibitors of human JNK3 kinase; P53779; purified JNK3 kinase activity, HTS; inhibition, % at 8 µM; 60,000 tested, 0.61% active; AID 746; in the data active = inhibition above about 17%;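 also: 0% = DMSO and 100% = reference inhibitor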
# Target sequence (P53779 whole entry, looked up): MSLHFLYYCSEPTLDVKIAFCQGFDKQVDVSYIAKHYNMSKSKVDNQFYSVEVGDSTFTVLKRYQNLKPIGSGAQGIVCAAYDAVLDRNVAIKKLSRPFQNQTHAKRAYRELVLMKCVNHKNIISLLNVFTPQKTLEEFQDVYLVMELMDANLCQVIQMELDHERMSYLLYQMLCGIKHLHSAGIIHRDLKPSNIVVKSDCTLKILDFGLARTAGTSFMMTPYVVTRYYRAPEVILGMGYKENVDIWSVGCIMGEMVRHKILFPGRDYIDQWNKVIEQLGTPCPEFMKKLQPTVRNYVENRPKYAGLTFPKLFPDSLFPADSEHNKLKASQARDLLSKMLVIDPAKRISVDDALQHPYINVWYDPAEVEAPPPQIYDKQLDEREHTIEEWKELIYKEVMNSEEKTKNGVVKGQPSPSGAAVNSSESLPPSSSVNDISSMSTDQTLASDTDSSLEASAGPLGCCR
# PKA inh – inhibitors of human protein kinase A | inhibition, % at 6 µM | PKA Kemptide phosphorylation, Kinase-Glo ATP luminescence | 65,000 tested, 0.1% active | AID 524 | P17612;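 active = inhibition above the screen-wide mean inhibition plus 3 SD, cut at about 21% in these data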
# RORa activator – RORA (human) activation; CHO-K1 Gal4-RORA LBD luciferase reporter, luminescence; percent increase over mock-subtracted basal signal; activation, % at 10 µM; P35398; 65,000 tested, 1.5% active; AID 560;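 active = activation above the mean of all tested compounds plus 3 SD, cut at about 49% in these data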;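 also: 0% = DMSO-treated RORA cells and 100% = added signal equal to DMSO minus mock-transfected cells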
# ROCK2 blocker – blocks human Rho kinase 2 activity | O75116 | purified ROCK2, Kinase-Glo ATP depletion luminescence | inhibition, % at 6 µM | 60,000 tested, 0.35% active | AID 604;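 active = inhibition above the screen-wide mean inhibition plus 3 SD, cut at about 18% in these data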;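 also: plate controls were DMSO wells for no effect and Y-27632 control wells after no-enzyme background subtraction for full effect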
# * = called active by the depositor; . = no result shown. Rows were chosen to be rich in hits. Some 3.4% of all compounds tested hit in one or more screens of this group.
SMILES,SF1 activator,WNV protease inh,JNK3 blocker,PKA inh,RORa activator,ROCK2 blocker
Fc1ccc(CNc2ncnc3c2cnn3-c2ccccc2)cc1,42,-1,6,2,8,0
c1ccc(CCNc2ncnc3c2cnn3-c2ccccc2)cc1,14,0.45,-2,-6,56*,0
CCOCCCNS(=O)(=O)c1ccc2c(c1)CCN2C(C)=O,10,-0.74,.,9,-17,.
Cc1ccc(Cl)cc1N1CCN(C(=O)CCS(=O)(=O)c2cccc3nonc23)CC1,-14,-0.86,.,4,-22,.
CCc1ccc(Nc2cc(=O)n(C3CCCCC3)c(=O)[nH]2)cc1,52*,0.23,2,13,16,6
Cc1ccc(Nc2cc(-n3nc(C)cc3C)ncn2)cc1,-5,-0.6,30*,-5,-3,-2
COc1ccc(NC(=O)Nc2cccc(C)n2)cc1,64*,1.1,6,5,28,0
c1ccc(-c2cnc(CSc3nnc4ccccn34)o2)cc1,71*,-0.26,5,8,17,6
CCOC(=O)c1c(C)c(C(=O)Nc2ccc(N(C)C)cc2)c(C)n1CC,72*,-0.56,-6,5,54*,3
CCCCNC(=O)CC1N=C2c3ccccc3N=C(SCC(=O)Nc3cccc(C)c3)N2C1=O (stereo not given),8,1.9,.,-2,16,.
Nc1nc(CSc2nc3ccccc3[nH]2)cs1,10,-0.39,-8,6,29,4
O=C(CSc1ncc(-c2ccc(F)cc2)n1Cc1ccco1)Nc1nccs1,2,0.41,2,1,34,2
Cc1c(C(=O)NCC2CCCO2)oc2ccc3c(c12)C(=O)CC(C)(C)O3 (stereo not given),62*,-1.2,-1,2,11,-6
O=C(Nc1nc2ccc(S(=O)(=O)N3CCCC3)cc2s1)c1cccs1,37,-2,-1,7,52*,1
Cc1c(C(=O)N2CCOCC2)[nH]c2c1C(=O)CC(c1ccccc1Cl)C2 (stereo not given),67*,-1.9,-2,6,45,0
CCc1ccc(NC(=O)c2cc(CC(C)C)on2)cc1,32,0.49,2,5,11,1
O=C(CCCc1cccs1)Nc1nc2c(s1)CCCC2,73*,-0.21,-5,5,37,6
Cc1ccc2nc(C3CCN(CC(=O)N4CCCCCC4)CC3)[nH]c2c1,5,-0.43,-15,-4,-4,-6
Fc1ccc2nc3[nH]c4ccccc4c3nc2c1,90*,-1,37*,0,39,4
O=C(Nc1nc2c(s1)CCCC2)c1ccc2ncsc2c1,38,1.4,7,-6,50*,3
CN(C)c1nc(C(=O)Nc2ccccc2)nc(N(C)C)n1,-9,1.7,-14,3,-8,4
O=C(CN(C(=O)CCC(=O)Nc1nccs1)c1ccc(F)c(Cl)c1)NCc1ccco1,5,-2.8,-3,0,18,-3
O=C(CN1C(=O)CCC1=O)Nc1nc(-c2nc3ccccc3s2)cs1,106*,-1.3,3,5,87*,2
COc1ccc(-c2nnc(SCc3nnc(-c4ccccc4)o3)n2C)cc1OC,12,-1.4,8,9,53*,9
CCc1ccc(CCC(=O)Nc2ccc(C)c(C)c2)o1,56*,-2,3,5,19,3
SMILES,SF1 activator,WNV protease inh,JNK3 blocker,PKA inh,RORa activator,ROCK2 blocker
CC(=O)Nc1ccc(Cl)cc1C(=O)O,-7,0.29,-1,-5,-5,1
CCOC(=O)c1c(C)nc2c3ccccc3ccn12,76*,-0.43,-1,-3,26,0
Cn1c(=O)c2c(ncn2CC(=O)N2CCN(c3ccc(F)cc3)CC2)n(C)c1=O,6,0.16,-2,8,-4,6
Nc1nc(-c2ccccc2)nn1C(=O)Cc1ccccc1,0,-1.5,1,2,-4,-11
Nc1nc2ccccc2nc1N,4,0.01,7,10,19,6
CC1CC(C)CN(S(=O)(=O)c2ccc(C(=O)NCCCn3ccnc3)cc2)C1 (stereo not given),17,-0.23,-3,5,18,4
COc1ccccc1-c1nnc(NC(C)=O)s1,14,0.91,0,2,78*,-1
O=C(O)c1nc2ccccc2nc1C(=O)O,58*,0.52,8,1,44,-11
CC(=O)NC1Sc2ccccc2N=C1c1ccccc1 (stereo not given),59*,-0.06,0,12,42,2
CN(C)/C=N/c1cnc(C(=O)c2ccc(Cl)cc2)n1C,48,-0.62,-11,6,76*,1
Cc1nc(SCc2cccc(F)c2)[nH]c(=O)c1C#N,4,1.2,3,8,-24,4
Clc1cccc2sc(N3CCCC3)nc12,50*,-0.85,5,9,22,5
CC(C)(C)NC(=O)c1ccc2c(c1)C(=O)N(C1CCCCC1)C2=O,31,-0.87,-2,-5,32,-6
CC(C)C(=O)Nc1ccc(NC(=O)c2ccccn2)cn1,41,0.49,.,2,51*,.
CCN(CC)c1ccc(NC(=O)c2ccc(Br)o2)cc1,39,-1.4,-14,8,102*,2
CCCCCCOc1ccc(OCC(O)CN2C(=O)NC(C)(C)C2=O)cc1 (stereo not given),36,1.3,3,-9,62*,-3
Cc1ccc(C(=O)C2=C(O)C(=O)N(CCCn3ccnc3)C2c2ccc(OC(C)C)cc2)o1 (stereo not given),16,0.98,27*,0,2,-1
Cc1cc(C)n(C2=NS(=O)(=O)c3ccccc32)n1,0,0.48,4,-1,-13,-2
COc1ccc(-c2nnnn2CCc2ccccc2)cc1,12,-1.2,0,-2,21,1
COc1ccc(NC(=O)Nc2cccc(OC)c2)cc1,35,1.1,-2,5,68*,0
O=C(Nc1ccc(N2CCN(C(=O)c3ccccc3)CC2)c(Cl)c1)c1ccc(Br)o1,18,-0.44,7,6,-1,14
c1cncc(-c2nc(-c3cccs3)cs2)c1,10,-0.49,.,1,40,.
CCc1cccc(NC(=O)c2ccc(Br)o2)c1,11,0.99,2,3,-14,4
Cc1cccc(-c2nc(C#N)c(NC3CCCCC3)o2)c1,50*,0.22,-5,-2,35,2
COc1cc(OC)cc(C(C(=O)NCc2ccccc2)N(Cc2ccco2)C(=O)c2ccno2)c1 (stereo not given),-2,1,-7,-3,-26,-1
O=C(Nc1ccc(Cl)cc1)N1CCC(c2nc(-c3cccs3)no2)CC1,6,-2.2,-3,-2,-1,-6
CCn1c(-c2ccc(N)cc2)nc2ccccc21,37,-0.39,2,4,50*,3
Cc1ccc(OCC(O)CN2C(=O)NC(C)(C)C2=O)cc1C (stereo not given),2,0.28,9,6,-4,6
CCC1CCCCN1C(=O)CSc1nnc(-c2ccco2)o1 (stereo not given),52*,0.64,7,6,49*,2
